Assay results: ChEMBL document CHEMBL4014352, “Paying the Price of Desolvation in Solvent-Exposed Protein Pockets: Impact of Distal Solubilizing Groups on Affinity and Binding Thermodynamics in a Series of Thermolysin Inhibitors” (J Med Chem, 2017)
The source made the active and inactive calls.

Experiments:
[1] = biological target: T1, Thermolysin (Bacillus thermoproteolyticus) (UniProt P00800); test: Binding affinity to Bacillus thermoproteolyticus thermolysin using PIPES buffer by ITC
T1 sequence (whole entry): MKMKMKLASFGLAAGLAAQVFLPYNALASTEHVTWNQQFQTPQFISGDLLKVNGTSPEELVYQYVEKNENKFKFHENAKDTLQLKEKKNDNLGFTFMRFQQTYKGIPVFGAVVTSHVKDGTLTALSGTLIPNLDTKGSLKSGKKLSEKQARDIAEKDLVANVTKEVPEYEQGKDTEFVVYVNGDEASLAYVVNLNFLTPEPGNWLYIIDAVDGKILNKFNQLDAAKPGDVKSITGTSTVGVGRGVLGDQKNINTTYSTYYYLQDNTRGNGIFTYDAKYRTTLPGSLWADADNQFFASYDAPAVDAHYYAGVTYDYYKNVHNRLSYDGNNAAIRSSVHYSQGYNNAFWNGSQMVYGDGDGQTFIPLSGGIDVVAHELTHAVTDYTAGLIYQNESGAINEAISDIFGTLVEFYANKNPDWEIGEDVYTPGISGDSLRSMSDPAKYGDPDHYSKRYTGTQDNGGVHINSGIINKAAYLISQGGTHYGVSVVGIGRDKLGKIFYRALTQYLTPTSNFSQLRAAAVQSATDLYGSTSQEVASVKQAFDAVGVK
Method in brief: (§1)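 Freeze-dried thermolysin was dissolved just before each run in 20 mM buffer (HEPES, PIPES or sodium cacodylate, as in the line), 2 mM CaCl2 and 500 mM NaSCN, pH 7.5. ITC ran at 298 K with 10–15 injections, using either 250 μM protein with 3–3.5 mM ligand or 48 μM protein with 1 mM ligand. Ligand concentrations were corrected for qNMR purity. Each titration was run at least in duplicate.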

[2] = biological target: T1, Thermolysin (Bacillus thermoproteolyticus); test: Binding affinity to Bacillus thermoproteolyticus thermolysin using cacodylate buffer by ITC; method in brief: as §1
[3] = biological target: T1, Thermolysin (Bacillus thermoproteolyticus); test: Binding affinity to Bacillus thermoproteolyticus thermolysin using HEPES buffer by ITC; method in brief: as §1

Measured: Activity

CC(C)C[C@H](NP(=O)(O)CNC(=O)OCc1ccccc1)C(=O)N[C@@H](CCCCN)C(=O)O
active: all assays above

CC[C@H](NC(=O)[C@H](CC(C)C)NP(=O)(O)CNC(=O)OCc1ccccc1)C(=O)O
active: all assays above

CC(C)C[C@H](NP(=O)(O)CNC(=O)OCc1ccccc1)C(=O)NCCCN
active: all assays above

CC(C)C[C@H](NP(=O)(O)CNC(=O)OCc1ccccc1)C(=O)N[C@@H](CCCN)C(=O)O
active: all assays above

CC(C)C[C@H](NP(=O)(O)CNC(=O)OCc1ccccc1)C(=O)N[C@@H](CN)C(=O)O
active: all assays above

CC(C)C[C@H](NP(=O)(O)CNC(=O)OCc1ccccc1)C(=O)NCCN
active: all assays above

CC(C)C[C@H](NP(=O)(O)CNC(=O)OCc1ccccc1)C(=O)N[C@@H](CCN)C(=O)O
active: all assays above

CC(C)C[C@H](NP(=O)(O)CNC(=O)OCc1ccccc1)C(=O)NCCCCN
active: all assays above

CCCNC(=O)[C@H](CC(C)C)NP(=O)(O)CNC(=O)OCc1ccccc1
active: all assays above

CCNC(=O)[C@H](CC(C)C)NP(=O)(O)CNC(=O)OCc1ccccc1
active: all assays above

CC(C)C[C@H](NP(=O)(O)CNC(=O)OCc1ccccc1)C(=O)NCN
active: all assays above

CCC[C@H](NC(=O)[C@H](CC(C)C)NP(=O)(O)CNC(=O)OCc1ccccc1)C(=O)O
active: all assays above
